Assay results as given in ChEMBL document CHEMBL1142191, “Isolation and characterization of human immunodeficiency virus type 1 resistant to the small-molecule CCR5 antagonist TAK-652” (Antimicrob Agents Chemother, 2007).
Active and inactive are the calls of the source. No cut-off for these calls is given here.

What was measured:
[1] = test system: Human immunodeficiency virus 1; assay: Ratio of IC50 for HIV1 KK infected PBMC to IC50 for compound treated HIV1 KK infected PBMC after 67 passages; type: functional
In short: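 PHA-stimulated PBMCs infected with the passage-67 escape virus (1,400 CCID50, 4 h) were washed and exposed to 0.1–10,000 nM compound, split 1:2 on day 4, and read for day-7 supernatant p24 by ELISA. Triplicate wells in two donor experiments. Fold change = […].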

[2] = test system: Human immunodeficiency virus 1; assay: Antiviral activity in long term culture of HIV1 KK infected PBMCs after 67 passages assessed as p24 antigen levels at escalating concentrations; type: functional, organism-based; conditions: Human immunodeficiency virus 1, KK
In short: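 PHA-stimulated PBMCs (5 × 10^6) were infected with R5 clinical isolate KK (100 ng p24) and held compound-free for 2 days at 37°C, then washed. Culture started at 0.2 nM drug and was passaged weekly with fresh same-donor PBMCs. Drug was escalated when treated-culture supernatant p24 (ELISA) exceeded 50% of a parallel untreated control at two consecutive passages.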

[3] = test system: Human immunodeficiency virus 1; assay: Antiviral activity in long term culture of HIV1 KK infected PBMCs after 8 passages assessed as p24 antigen levels; type: functional, organism-based; conditions: Human immunodeficiency virus 1, KK
In short: (§1)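 Viruses were isolated at the stated passage from the drug-escalation culture and from the parallel untreated culture, then propagated once in PBMCs. PHA-stimulated PBMCs were infected with 1,400 CCID50 for 4 h, washed, and seeded with 0.1–10,000 nM compound. Cells were split 1:2 on day 4, and supernatant p24 was read by ELISA on day 7. Triplicate wells, two experiments with different donors; IC50 from a logistic least-squares fit.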

[4] = test system: Human immunodeficiency virus 1; assay: Antiviral activity in long term culture of HIV1 KK infected PBMCs after 56 passages assessed as p24 antigen levels; type: functional, organism-based; conditions: Human immunodeficiency virus 1, KK; in short: as §1
[5] = test system: Human immunodeficiency virus 1; assay: Inhibition of HIV1 KK infected PBMC; type: functional, organism-based; conditions: Human immunodeficiency virus 1, KK
[6] = test system: Human immunodeficiency virus 1; assay: Antiviral activity in long term culture of HIV1 KK infected PBMCs after 43 passages assessed as p24 antigen levels; type: functional, organism-based; conditions: Human immunodeficiency virus 1, KK; in short: as §1
[7] = test system: Human immunodeficiency virus 1; assay: Inhibition of R5 HIV1 replication at 5 uM; type: functional, organism-based

`CC(=O)N1CCC(C(=O)N(CCCN2CCC(Cc3ccc(C(N)=O)cc3)CC2)c2ccc(C)c(Cl)c2)CC1` was tested, and the “Ratio IC50” value [1] was 1.6 and the IC50 [2] was 1.3 nM.
With `Cc1ccc(-c2ccc3c(c2)C=C(C(=O)Nc2ccc(C[N+](C)(C)C4CCOCC4)cc2)CCC3)cc1.[Cl-]` the “Ratio IC50” value [1] was 37 and the IC50 [2] was 77 nM.
In the case of `CCCCOCCOc1ccc(-c2ccc3c(c2)/C=C(/C(=O)Nc2ccc([S@@+]([O-])Cc4cncn4CCC)cc2)CCCN3CC(C)C)cc1.CS(=O)(=O)O` [CENICRIVIROC MESYLATE], the “Ratio IC50” value [1] is reported as >230000, the IC50 [3] is reported as 0.24 nM and the IC50 [4] is reported as 67 nM. For the same molecule, the IC50 [2] was > 10000 nM, the IC50 [5] was 0.14 nM and the IC50 [6] was 0.2 nM. For the same molecule, the Activity [7] was “Active”.
